In ChEMBL document CHEMBL1649381, “Domino approach to 2-aroyltrimethoxyindoles as novel heterocyclic combretastatin A4 analogues” (Eur J Med Chem, 2011):

Experiments:
B16 = assay: Cytotoxicity against mouse B16 cells assessed as reduction in cell viability after 48 hrs by MTT assay; assay type: functional, cell-based; conditions: B16, 48 h
In short: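 B16 cells kept in DMEM with 2 mM L-glutamine, 10% FBS, penicillin/streptomycin at 37 °C, 5% CO2. After 48 h exposure, MTT was read at 562 nm with background subtracted. IC50 is the mean of three independent experiments.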

[1] = Inhibition of tubulin polymerization by DAPI fluorescent assay
In short: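 Tubulin (97% pure, 1 mg/ml final) in PME buffer (100 mM PIPES, 1 mM MgSO4, 2 mM EGTA) with DAPI and graded compound, colchicine as internal control. Preincubated 45 min at room temperature, then polymerization started by adding 1 mM GTP. Run 2 h at 37 °C with fluorescence excitation at 360 nm. IC50 taken from a semi-log plot of % inhibition against concentration.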

HCT-15 = assay: Antiproliferative activity against human HCT15 cells after 72 hrs by MTS assay; assay type: functional, cell-based; conditions: HCT-15, 72 h
In short: (§1)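 Cells grown in RPMI 1640 with 10% fetal calf serum, streptomycin and fungizone at 37 °C, 5% CO2. MTS reagent was added for 2 h and absorbance read at 490. IC50 is the concentration giving 50% growth inhibition.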

HT-29 = assay: Antiproliferative activity against human HT-29 cells after 72 hrs by MTS assay; assay type: functional, cell-based; conditions: HT-29, 72 h; in short: as §1
HCT-116 = assay: Antiproliferative activity against human HCT116 cells after 72 hrs by MTS assay; assay type: functional, cell-based; conditions: HCT-116, 72 h; in short: as §1

| SMILES | IC50 (B16) | IC50 [1] | IC50 (HCT-15) | IC50 (HT-29) | IC50 (HCT-116) |
| --- | --- | --- | --- | --- | --- |
| COc1cc2[nH]c(C(=O)c3ccccc3)cc2c(OC)c1OC | 45 µM | > 20 µM |  |  |  |
| COc1ccc(C(=O)c2cc3c(OC)c(OC)c(OC)cc3[nH]2)cc1 | > 50 µM | 9 µM | 0.45 µM | 1.24 µM | 4.2 µM |
| COc1ccc(C(=O)c2cc3c(OC)c(OC)c(OC)cc3[nH]2)cc1F | 16 µM | > 20 µM |  |  |  |
| COc1cc2[nH]c(C(=O)c3ccc(C)cc3)cc2c(OC)c1OC | 10 µM | 4 µM | 0.61 µM | 1.09 µM | 2.8 µM |
| COc1cc2[nH]c(C(=O)c3ccc(C)c(N)c3)cc2c(OC)c1OC | 36 µM | 10 µM | 0.32 µM | 0.99 µM | 2 µM |
| COc1ccc(C(=O)c2cc3c(OC)c(OC)c(OC)cc3[nH]2)cn1 | > 50 µM | 15 µM |  |  |  |
| COc1cc2[nH]c(C(=O)/C=C/c3ccccc3)cc2c(OC)c1OC | 16 µM | > 20 µM |  |  |  |
| COc1cc2cc(C(=O)c3ccccc3)[nH]c2c(OC)c1OC | > 50 µM | 9 µM | > 50 µM | > 50 µM | > 50 µM |
| COc1ccc(C(=O)c2cc3cc(OC)c(OC)c(OC)c3[nH]2)cc1 | > 50 µM | 12 µM |  |  |  |
| COc1ccc(C(=O)c2cc3cc(OC)c(OC)c(OC)c3[nH]2)cc1F | > 50 µM | 20 µM |  |  |  |
| COc1cc2cc(C(=O)c3ccc(C)cc3)[nH]c2c(OC)c1OC | 10 µM | > 20 µM | > 50 µM | > 50 µM | > 50 µM |
| COc1ccc(C(=O)c2cc3cc(OC)c(OC)c(OC)c3[nH]2)cn1 | > 50 µM | 18 µM |  |  |  |
| COc1cc2cc(C(=O)/C=C/c3ccccc3)[nH]c2c(OC)c1OC | 33 µM | 18 µM |  |  |  |
| COc1ccc(/C=C\c2cc(OC)c(OC)c(OC)c2)cc1O [COMBRETASTATIN A4] | 0.005 µM | 0.27 µM | 0.001 µM | 0.013 µM | 0.001 µM |
